Assay results published in ChEMBL document CHEMBL3351496, “Inhibition of the ANT(2")-Ia resistance enzyme and rescue of aminoglycoside antibiotic activity by synthetic α-hydroxytropolones” (Bioorg Med Chem Lett, 2014).
pIC50, pKi: −log10 of the molar value. The source made the active and inactive calls. The calls are words filed in the database; no cut-off is given here.

Tests used:
[1] = Inhibition of Escherichia coli BL21 (lambda DE3) 2''-O-adenylyltransferase 1a by EnzChek pyrophosphate assay
Summary of the method: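 ANT(2″)-Ia overexpressed in E. coli BL21 (λDE3) and purified. Adenylation of kanamycin B followed by detecting the pyrophosphate by-product in 96-well format. ATP at 25 μM. Duplicate serial dilutions of inhibitor; IC50 taken from the dose curves.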

[2] = test system: Escherichia coli; experiment: Inhibition of Escherichia coli W677/JR76.2 2''-O-adenylyltransferase 1a using [14C]ATP at 5.5 uM by liquid scintillation counting analysis
[3] = test system: Escherichia coli; experiment: Inhibition of Escherichia coli W677/JR76.2 2''-O-adenylyltransferase 1a using [14C]ATP at 550 uM by liquid scintillation counting analysis
[4] = test system: Escherichia coli; experiment: Inhibition of Escherichia coli W677/JR76.2 2''-O-adenylyltransferase 1a using [14C]ATP at 55 uM by liquid scintillation counting analysis
[5] = Binding affinity to Escherichia coli BL21 (lambda DE3) 2''-O-adenylyltransferase 1a by ATP-competitive inhibition assay
Summary of the method: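 Purified ANT(2″)-Ia expressed in E. coli BL21 (λDE3). Pyrophosphate from kanamycin B adenylation detected by coupled pyrophosphate assay. Ki derived from dose curves with carefully maintained ATP and kanamycin B concentrations. Run only on compounds with IC50 < 200 μM.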

[6] = test system: Escherichia coli; experiment: Antibacterial activity against Escherichia coli BW25113 expressing 2''-O-adenylyltransferase 1a with aadB gene into pGDP4 vector by checkerboard analysis in presence of gentamycin; assay type: functional
Summary of the method: (§1)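 Hyper-permeable E. coli BW25113 made gentamicin-resistant by cloning aadB (ANT(2″)-Ia) into pGDP4. Cells were exposed to serial dilutions of gentamicin crossed with serial dilutions of α-hydroxytropolone in checkerboard format. Growth was scored to give the gentamicin MIC at each inhibitor level and the FICI. Cell survival, as fraction of cells remaining, was scored at the inhibitor-alone concentrations.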

[7] = test system: Escherichia coli; experiment: Antibacterial activity against wild type Escherichia coli BW25113; assay type: functional, organism-based
Summary of the method: (§2)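 Gentamicin alone was serially diluted to find its MIC (μg/mL). This was done against E. coli BW25113 carrying aadB in pGDP4 and against wild-type BW25113 without the plasmid.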

[8] = test system: Escherichia coli; experiment: Antibacterial activity against Escherichia coli BW25113 expressing 2''-O-adenylyltransferase with aadB gene into pGDP4 vector; assay type: functional, organism-based; summary of the method: as §2
[9] = test system: Escherichia coli; experiment: Antibacterial activity against Escherichia coli BW25113 expressing 2''-O-adenylyltransferase 1a with aadB gene into pGDP4 vector assessed as gentamycin MIC at 12 uM by checkerboard analysis; assay type: functional; summary of the method: as §1
[10] = test system: Escherichia coli; experiment: Inhibition of Escherichia coli W677/JR76.2 2''-O-adenylyltransferase 1a using [14C]ATP at 7.3 uM by liquid scintillation counting analysis
[11] = test system: Escherichia coli; experiment: Inhibition of Escherichia coli W677/JR76.2 2''-O-adenylyltransferase 1a using [14C]ATP at 73 uM by liquid scintillation counting analysis
[12] = test system: Escherichia coli; experiment: Antibacterial activity against Escherichia coli BW25113 expressing 2''-O-adenylyltransferase 1a with aadB gene into pGDP4 vector assessed as cell death at 50 uM; assay type: functional, organism-based; summary of the method: as §1
[13] = test system: Escherichia coli; experiment: Inhibition of Escherichia coli W677/JR76.2 2''-O-adenylyltransferase 1a using [14C]ATP at 730 uM by liquid scintillation counting analysis
[14] = test system: Escherichia coli; experiment: Antibacterial activity against Escherichia coli BW25113 expressing 2''-O-adenylyltransferase 1d with aadB gene into pGDP4 vector by checkerboard analysis in presence of gentamycin; assay type: functional
[15] = test system: Escherichia coli; experiment: Antibacterial activity against Escherichia coli BW25113 expressing 2''-O-adenylyltransferase 1a with aadB gene into pGDP4 vector assessed as cell remain at 50 uM; assay type: functional; summary of the method: as §1

CCOC(=O)c1cc(O)c(=O)c(O)cc1C
pIC50 [1]: < 3.70

O=c1c(O)ccccc1O
inhibition [2]: 8% | inhibition [3]: 100% | inhibition [4]: 78%

Cc1cc(O)c(=O)c(O)cc1-c1ccc2ccccc2c1
pIC50 [1]: < 3.70

Cc1cc(O)c(=O)c(O)cc1-c1ccc(Br)cc1
pKi [5]: 5.24 | pIC50 [1]: 5.10 | fractional inhibitory concentration index (FICI) [6]: 1

Cc1cc(O)c(=O)c(O)cc1C(=O)C(C)C
pKi [5]: 4.72 | pIC50 [1]: 4.14 | fractional inhibitory concentration index (FICI) [6]: 0.375

Cc1cc(O)c(=O)c(O)cc1-c1cccc2ccccc12
pIC50 [1]: < 3.70

COCc1cc(O)c(=O)c(O)c(C(=O)OC)c1C(=O)OC
pIC50 [1]: < 3.70

Cc1cc(O)c(=O)c(O)cc1C(=O)C1CCCCC1
pIC50 [1]: < 3.70

COC(=O)c1c(C)cc(O)c(=O)c(O)c1C(=O)OC
pIC50 [1]: < 3.70

Cc1cc(O)c(=O)c(O)cc1-c1ccc([N+](=O)[O-])cc1
pKi [5]: 4.67 | pIC50 [1]: 4.70 | fractional inhibitory concentration index (FICI) [6]: 0.5

COC(=O)c1c(CCl)cc(O)c(=O)c(O)c1C(=O)OC
pIC50 [1]: < 3.70

Cc1cc(O)c(=O)c(O)cc1C(=O)c1ccccc1
pIC50 [1]: < 3.70

GENTAMICIN
MIC [7]: 0.25 µg/mL | MIC [8]: 64 µg/mL

COc1cc(C)c(-c2ccc([N+](=O)[O-])cc2)cc(O)c1=O
pIC50 [1]: < 3.70

COc1cc(C)c(C(C)=O)cc(O)c1=O
pIC50 [1]: < 3.70

Cc1cc(O)c(=O)c(O)cc1-c1ccc(-c2ccccc2)cc1
pIC50 [1]: < 3.70

Cc1cc(O)c(=O)c(O)cc1-c1ccc(Cl)cc1
pKi [5]: 5.16 | pIC50 [1]: 5.00 | fractional inhibitory concentration index (FICI) [6]: 2

CC(C)c1ccc(O)c(=O)c(O)c1 [BETA-THUJAPLICINOL]
pKi [5]: 5.19 | MIC [9]: 8 µg/mL | inhibition [10]: 31% | inhibition [11]: 76% | pIC50 [1]: 5.18 | Activity [12]: Active | fractional inhibitory concentration index (FICI) [6]: 0.375 | inhibition [13]: 100% | fractional inhibitory concentration index (FICI) [14]: 3

Cc1cc(O)c(=O)c(O)cc1-c1ccccc1
pKi [5]: 4.60 | pIC50 [1]: 3.93 | fractional inhibitory concentration index (FICI) [6]: 2

Cc1cc(O)c(=O)c(O)cc1C(=O)CC1CCCCC1
pIC50 [1]: < 3.70

Cc1cc(O)c(=O)c(O)cc1-c1ccc(C(F)(F)F)cc1
pIC50 [1]: < 3.70

CC(=O)c1cc(O)c(=O)c(O)cc1C
pKi [5]: 4.54 | MIC [9]: 32 µg/mL | pIC50 [1]: 4.30 | fractional inhibitory concentration index (FICI) [6]: 0.187 | Activity [15]: 80%
